Data as given in ChEMBL document CHEMBL1148815, “New series of antiprion compounds: pyrazolone derivatives have the potent activity of inhibiting protease-resistant prion protein accumulation” (J Med Chem, 2007).

Experiments:
[1] = Hydroxy radical scavenging activity by ESR spin-trapping method; assay type: functional
Summary of the method: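 A mixture of 25 mM H2O2, 25 mM DMPO and compound was UV-irradiated. Hydroxyl radical scavenging was expressed as IC50.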

[2] = Superoxide dismutase like activity assessed as inhibition of WST1 tetrazolium formation at 1 mM; assay type: functional; parameters: scale not given: the % may be the effect or the level left
Summary of the method: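 Xanthine-based photometric kit assay with WST-1 tetrazolium salt. Compound was tested at 1 mM.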

[3] = Superoxide dismutase like activity assessed as inhibition of WST1 tetrazolium formation at 1 mM in presence of 2 mM Cu(II); assay type: functional; parameters: scale not given: the % may be the effect or the level left
ScN2a [4] = test: Cytotoxicity against mouse ScN2a cells by MTT assay; assay type: cell-based
[5] = Cytotoxicity against mouse F3 cells by MTT assay; assay type: cell-based; conditions: n2a #58 f3
ScN2a [6] = test: Antiprion activity in ScN2a cells assessed as inhibition of protease-resistant prion protein accumulation; assay type: functional, cell-based; conditions: Mus musculus
Summary of the method: (§1)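 Mouse N2a cells carrying RML scrapie (ScN2a) or N2a#58 cells carrying Fukuoka-1 (F3), grown in Opti-MEM with 10% FBS. Compound added at passage (10% confluency), cells grown to confluence over 3–4 days, then lysed. Lysates digested with 10 µg/mL proteinase K for 30 min at 37 °C. PrP-res detected by SDS-PAGE/immunoblot with SAF83. IC50 is the concentration halving PrP-res relative to control.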

[7] = Antiprion activity in F3 cells assessed as inhibition of protease-resistant prion protein accumulation; assay type: functional, cell-based; conditions: Mus musculus, N2a #58 F3; summary of the method: as §1
[8] = Cytotoxicity against human NB69 cells by MTT assay; assay type: cell-based; conditions: read-out: LD50 (the source's name)

Question: With O=C(NC1=NN(c2ccccc2)C(=O)C1)Oc1ccccc1 as the molecule, how does the IC50 [1] read?
Answer: 380 nM

Question: What about the Activity [2] of the same molecule?
Answer: 5.6%

Question: What about the Activity [3] of the same molecule?
Answer: 11.6%

Question: What about the Activity (ScN2a [4]) of the same molecule?
Answer: > 1000 nM

Question: What about the Activity [5] of the same molecule?
Answer: > 1000 nM

Question: What does the source list for CC1=NN(C2CCCCC2)C(=O)C1?
Answer: IC50 (ScN2a [6]): 13 nM; IC50 [7]: 25 nM; CC50 [8]: > 1000 nM; Activity (ScN2a [4]): > 1000 nM; Activity [5]: > 1000 nM

Question: What does the source list for O=C1CC(c2ccc([N+](=O)[O-])cc2)=NN1c1ccccc1?
Answer: IC50 (ScN2a [6]): 3 nM; IC50 [7]: 3 nM; IC50 [1]: 90 nM; Activity [2]: 1.8%; Activity [3]: 11.9%; CC50 [8]: > 1000 nM; Activity (ScN2a [4]): > 1000 nM; Activity [5]: > 1000 nM

Question: With CC1=NN(c2ccccc2)C(=O)C1C1CC1 (stereo not drawn) as the molecule, how does the IC50 [1] read?
Answer: 720 nM

Question: What about the Activity [2] of the same molecule?
Answer: 15.9%

Question: What about the Activity [3] of the same molecule?
Answer: 35.4%

Question: And the CC50 [8]?
Answer: > 1000 nM

Question: And the Activity (ScN2a [4])?
Answer: > 1000 nM

Question: And the Activity [5]?
Answer: > 1000 nM

Question: What does the source list for CC1=NN(c2ccccc2)C(=O)C1C(=O)c1ccccc1 (stereo not drawn)?
Answer: IC50 (ScN2a [6]): 6 nM; IC50 [7]: 1000 nM; IC50 [1]: 610 nM; CC50 [8]: > 1000 nM; Activity (ScN2a [4]): > 1000 nM; Activity [5]: > 1000 nM

Question: What does the source list for O=C(NC1=NN(c2ccccc2)C(=O)C1)c1ccccc1?
Answer: IC50 (ScN2a [6]): 2000 nM; IC50 [7]: 1260 nM; IC50 [1]: 220 nM; Activity [2]: 9.2%; Activity [3]: 3.2%; CC50 [8]: > 1000 nM; Activity (ScN2a [4]): > 1000 nM; Activity [5]: > 1000 nM

Question: With COC(=O)NC1=NN(c2ccccc2)C(=O)C1 as the molecule, how does the IC50 (ScN2a [6]) read?
Answer: 6 nM

Question: What about the IC50 [7] of the same molecule?
Answer: 501 nM

Question: And the CC50 [8]?
Answer: > 1000 nM

Question: And the Activity (ScN2a [4])?
Answer: > 1000 nM

Question: What about the Activity [5] of the same molecule?
Answer: > 1000 nM

Question: Which IC50 [7] does the source give for CC1=NN(c2ccccc2)C(=O)C1CC(C)C (stereo not drawn) here?
Answer: 16 nM

Question: What about the CC50 [8] of the same molecule?
Answer: > 1000 nM

Question: And the Activity (ScN2a [4])?
Answer: > 1000 nM

Question: And the Activity [5]?
Answer: > 1000 nM

Question: Which results are given for O=C1CC(c2ccccc2)=NN1c1ccccc1?
Answer: CC50 [8]: > 1000 nM; Activity (ScN2a [4]): > 100 nM; Activity [5]: > 100 nM

Question: Which IC50 (ScN2a [6]) does the source give for C=CC1CN2CC[C@H]1C[C@H]2[C@H](O)c1ccnc2ccc(OC)cc12 (single isomer, unassigned) [QUININE] here?
Answer: 10000 nM

Question: With O=C1CC(C(F)(F)F)=NN1c1ccccc1 as the molecule, how does the IC50 (ScN2a [6]) read?
Answer: 398 nM

Question: What about the IC50 [7] of the same molecule?
Answer: 631 nM

Question: What about the IC50 [1] of the same molecule?
Answer: 810 nM

Question: What about the Activity [2] of the same molecule?
Answer: 13.4%

Question: What about the Activity [3] of the same molecule?
Answer: 7.4%

Question: What about the CC50 [8] of the same molecule?
Answer: > 1000 nM

Question: What about the Activity (ScN2a [4]) of the same molecule?
Answer: > 1000 nM

Question: What about the Activity [5] of the same molecule?
Answer: > 1000 nM

Question: For O=C1CC(Cc2ccccc2)=NN1c1ccccc1, which CC50 [8] is on record?
Answer: > 300 nM

Question: And the Activity (ScN2a [4])?
Answer: > 1000 nM

Question: What about the Activity [5] of the same molecule?
Answer: > 1000 nM

Question: With O=C(NC1=NN(c2ccccc2)C(=O)C1)NC1CCCC1 as the molecule, how does the IC50 (ScN2a [6]) read?
Answer: 126 nM

Question: And the IC50 [7]?
Answer: 158 nM

Question: What about the CC50 [8] of the same molecule?
Answer: > 1000 nM

Question: What about the Activity (ScN2a [4]) of the same molecule?
Answer: > 1000 nM

Question: And the Activity [5]?
Answer: > 1000 nM

Question: With COc1ccc(C2=NN(c3ccccc3)C(=O)C2)cc1 as the molecule, how does the CC50 [8] read?
Answer: > 1000 nM

Question: What about the Activity (ScN2a [4]) of the same molecule?
Answer: > 100 nM

Question: And the Activity [5]?
Answer: > 100 nM

Question: With CC1=NN(c2ccccc2)C(=O)C1c1ccccc1 (stereo not drawn) as the molecule, how does the IC50 (ScN2a [6]) read?
Answer: 40 nM

Question: What about the IC50 [7] of the same molecule?
Answer: 1 nM

Question: And the IC50 [1]?
Answer: 790 nM

Question: What about the CC50 [8] of the same molecule?
Answer: > 1000 nM

Question: And the Activity (ScN2a [4])?
Answer: > 100 nM

Question: What about the Activity [5] of the same molecule?
Answer: > 100 nM

Question: For C=C[C@H]1CN2CC[C@H]1C[C@@H]2[C@@H](O)c1ccnc2ccc(OC)cc12 [QUINIDINE], which IC50 (ScN2a [6]) is on record?
Answer: 5000 nM

Question: With CC1=NN(c2ccccc2)C(=O)C1 [EDARAVONE] as the molecule, how does the IC50 (ScN2a [6]) read?
Answer: > 1000 nM

Question: What about the IC50 [1] of the same molecule?
Answer: 250 nM

Question: What about the Activity [2] of the same molecule?
Answer: 0.6%

Question: And the Activity [3]?
Answer: 5.7%

Question: With O=C(Nc1ccccc1)C1=NN(c2ccccc2)C(=O)C1 as the molecule, how does the IC50 (ScN2a [6]) read?
Answer: 398 nM

Question: What about the IC50 [7] of the same molecule?
Answer: 1580 nM

Question: And the CC50 [8]?
Answer: > 1000 nM

Question: And the Activity (ScN2a [4])?
Answer: > 1000 nM

Question: And the Activity [5]?
Answer: > 1000 nM

Question: Which results are given for CC1=NN(c2ccccc2)C(=O)C1c1ccccn1 (stereo not drawn)?
Answer: IC50 (ScN2a [6]): 79 nM; IC50 [7]: 631 nM; CC50 [8]: > 1000 nM; Activity (ScN2a [4]): > 1000 nM; Activity [5]: > 1000 nM

Question: With C=C(C)C1=NN(c2ccccc2)C(=O)C1 as the molecule, how does the IC50 (ScN2a [6]) read?
Answer: 158 nM

Question: What about the IC50 [7] of the same molecule?
Answer: 794 nM

Question: And the CC50 [8]?
Answer: > 1000 nM

Question: What about the Activity (ScN2a [4]) of the same molecule?
Answer: > 1000 nM

Question: What about the Activity [5] of the same molecule?
Answer: > 1000 nM

Question: With COc1ccc(N2N=C(C)CC2=O)cc1 as the molecule, how does the CC50 [8] read?
Answer: > 1000 nM

Question: And the Activity (ScN2a [4])?
Answer: > 100 nM

Question: What about the Activity [5] of the same molecule?
Answer: > 100 nM

Question: With CC1=NN(c2ccc(Cl)cc2)C(=O)C1 as the molecule, how does the IC50 (ScN2a [6]) read?
Answer: 0.5 nM

Question: And the CC50 [8]?
Answer: > 1000 nM

Question: And the Activity (ScN2a [4])?
Answer: > 100 nM

Question: And the Activity [5]?
Answer: > 100 nM
